Assay outcomes as filed in PubChem BioAssay.
NTR1 ag = NTR1 (human) agonism. P30989. NTR1-U2OS beta-arrestin-GFP spot imaging, agonist mode. activation, % at 20 µM. 0.17% of 330,000 active;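 active = activation at or above 40% of the spot to cytoplasm intensity ratio, with at least 20 cells analyzed; inconclusive = wells under 20 cells, flagged as cytotoxic or low count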;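 also: 0% = DMSO without peptide and 100% = 100 nM NTR1 peptide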
MC4R antagonist = blocks human MC4R cAMP signaling. AID 540295. 0.48% of 360,000 active. MC4R-expressing cells, MTII-stimulated cAMP, LANCE TR-FRET. inhibition, % at 6.5 µM. P32245;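 active = inhibition above its plate's cutoff, the mean of tested wells on that plate plus 3 SD, cut at about 29% in these data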;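 also: 0% = Melanotan II alone and 100% = Melanotan II plus saturating MCL0020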
Target sequence (P32245 whole entry, looked up): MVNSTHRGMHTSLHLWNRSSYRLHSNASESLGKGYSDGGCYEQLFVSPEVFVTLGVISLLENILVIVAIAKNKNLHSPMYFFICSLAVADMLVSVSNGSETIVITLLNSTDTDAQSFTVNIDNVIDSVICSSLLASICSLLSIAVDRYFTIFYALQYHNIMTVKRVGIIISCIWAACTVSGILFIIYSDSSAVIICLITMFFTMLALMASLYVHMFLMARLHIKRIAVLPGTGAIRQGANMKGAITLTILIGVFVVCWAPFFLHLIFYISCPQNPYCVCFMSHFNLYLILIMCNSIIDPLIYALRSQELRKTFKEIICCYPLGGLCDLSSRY
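System – human MC4R-expressing U2OS cells · Also added – Melanotan II · Dosing – one concentration, 6.5 µM nominal · Timing – 30-min compound, 1-h challenge, 1-h detection, room temperature · Measured by – Eu-cAMP/anti-cAMP TR-FRET, emission 671 nm · Replicates – singlicate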
MC4R barr agon = agonists of human melanocortin 4 receptor (MC4R) beta-arrestin; P32245; U2OS MC4R beta-arrestin complementation, luminescence; percent of melanotan II response, DMSO zero; activation, % at 8.9 µM; 0.98% of 360,000 active; AID 540308;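 active = activation above a per-plate cutoff, the mean activation of sample wells on that plate plus 3 SD, cut at about 8% in these data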
AI-2 QS modul = Vibrio harveyi AI-2 quorum sensing modulation; Vibrio harveyi JMH597 AI-2 luminescence/OD600 ratio, 9 h; stronger effect = lower value; strain lacks LuxN and CqsS sensors; 0 = neutral-control median; activity change, % at 7.5 µM; 0.4% of 300,000 active; AID 2094; in the data active = activity change below about -75%, passing the limit was not always enough; inconclusive = no clear call, values can overlap the other calls;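 also: luminescence divided by OD600 gain over 9 h not by final OD600 alone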
Starred values were filed as active, the others as inactive. An excerpt weighted towards active compounds, which were near 1.8% of everything screened.

Screening Cc1ccc(CNC(=O)NC2CCCCC2)cc1 returned NTR1 ag 0.5, MC4R antagonist 8.0, MC4R barr agon -1.5 and AI-2 QS modul -89.3*.
`CC(C)(C)C1=CC(=O)C(=O)C(C(C)(C)C)=C1` gave NTR1 ag -2.1, MC4R antagonist 10.1, MC4R barr agon 24.6* and AI-2 QS modul -0.6.
O=C(NCc1cccnc1)/C(=C/c1ccc(-c2cccc(Cl)c2)o1)S(=O)(=O)c1ccccc1 was read as NTR1 ag 42.5*, MC4R antagonist 1.4, MC4R barr agon 1.3 and AI-2 QS modul -40.1.
`O=C1CC2(CCN(C(=O)c3ccc(F)c(F)c3)CC2)Oc2ccccc21` gave NTR1 ag -0.1, MC4R antagonist 4.3, MC4R barr agon -2.4 and AI-2 QS modul 21.5.
CCN(CC)c1ccc(NC(=O)CSc2nc(C3CC3)nc3ccccc23)cc1C was read as NTR1 ag 1.0, MC4R antagonist -16.1, MC4R barr agon 8.9* and AI-2 QS modul 31.1.
`O=C(NCCN1CCOCC1)c1ccc2c(c1)N(Cc1ccccc1F)C(=O)c1ccccc1S2` gave NTR1 ag -0.3, MC4R antagonist 5.7, MC4R barr agon -1.6 and AI-2 QS modul 25.8.
Cc1ccc(CONS(=O)(=O)c2cc(C)ccc2C)cc1 was read as NTR1 ag 1.7, MC4R antagonist -2.6 and MC4R barr agon 8.2*.
C=CCNc1nc(C(=O)OCC(=O)NCc2cccc(Cl)c2)cs1 was read as NTR1 ag -1.2, MC4R antagonist 2.6 and MC4R barr agon 1.8.
Screening CCOc1ccccc1OCCC(=O)Nc1ccc(F)c(Cl)c1 returned NTR1 ag 0.7, MC4R antagonist 14.9, MC4R barr agon 2.3 and AI-2 QS modul 22.9.
FC(F)(F)c1cc(CCN2CCNC[C@@H]2CC2CCCCC2)cc(C(F)(F)F)c1 was read as NTR1 ag 11.7, MC4R antagonist 1.0 and MC4R barr agon 8.7*.
Screening COc1ccc(NC(=O)C2Cc3c(-c4ccc(Cl)cc4)ccnc3O2)cn1 (stereo not given) returned MC4R antagonist -1.1 and MC4R barr agon -1.3.
Screening Cc1ccc(S(=O)(=O)CC(=O)c2ccccc2)cc1 returned NTR1 ag 1.0, MC4R antagonist 6.7, MC4R barr agon -0.7 and AI-2 QS modul -78.9*.
Screening CCCCCCCCCCCCCCCC[n+]1ccc(C(N)=O)cc1 returned NTR1 ag 0.6, MC4R antagonist 21.6 and MC4R barr agon 9.2*.
For CC(C)Oc1cccc(C(=O)C2CCCN(S(C)(=O)=O)C2)c1 (stereo not given) the results were NTR1 ag 1.4, MC4R antagonist 28.5*, MC4R barr agon 0.9 and AI-2 QS modul 11.2.
`CCCn1c(C)cc(C(=O)COC(=O)c2cc(=O)[nH]c3ccccc23)c1C` gave MC4R antagonist -4.0 and MC4R barr agon 8.9*.
For COc1ccc(C2CC(c3ccccc3)=NN2S(=O)(=O)c2ccccc2)cc1 (stereo not given) the results were NTR1 ag -0.6, MC4R antagonist -7.0, MC4R barr agon -0.2 and AI-2 QS modul 2.4.
`Cc1cc(C)cc(OCC(=O)OC/C(O)=C(\C#N)c2nc3ccccc3[nH]2)c1` gave NTR1 ag 1.1, MC4R antagonist -4.6, MC4R barr agon 13.6* and AI-2 QS modul 27.9.
For O=C(COC(=O)C1=Cc2ccccc2OC1)NCc1ccc(F)cc1 the results were MC4R antagonist 12.8 and MC4R barr agon -1.0.
CC(NC(=O)c1ccccc1SCC(=O)N1CCCC1)c1ccc(F)cc1 (stereo not given) was read as NTR1 ag 0.6, MC4R antagonist -1.3, MC4R barr agon -2.7 and AI-2 QS modul 17.1.
Screening CN(N=Nc1ccc([N+](=O)[O-])cc1)c1ccccc1 returned NTR1 ag 2.3, MC4R antagonist -0.4, MC4R barr agon 8.3* and AI-2 QS modul 29.8.
Screening NS(=O)(=O)c1ccc(Nc2c([N+](=O)[O-])cncc2[N+](=O)[O-])cc1 returned NTR1 ag 2.6, MC4R antagonist 3.3, MC4R barr agon -0.8 and AI-2 QS modul -93.4*.
Fc1ccc2[nH]c3c(N4CCN(c5ccccc5)CC4)ncnc3c2c1 was read as NTR1 ag 41.3*, MC4R antagonist 21.0, MC4R barr agon 3.9 and AI-2 QS modul 17.8.
`CCc1ccc(NC(=O)CCc2nc3cccnc3n2Cc2ccc(OC)cc2)cc1` gave NTR1 ag -0.3, MC4R antagonist 7.4, MC4R barr agon 8.5* and AI-2 QS modul 24.4.
Screening CCOCCCNC(=O)/C(C#N)=C/c1ccc([N+](=O)[O-])o1 returned NTR1 ag -1.0, MC4R antagonist 14.3, MC4R barr agon 1.8 and AI-2 QS modul -83.4*.
`O=C(N/N=C/c1c[nH]c2ccccc12)C1CC1c1ccccc1` (stereo not given) gave NTR1 ag 22.8, MC4R antagonist 0.2, MC4R barr agon -0.9 and AI-2 QS modul -15.9.
For CC(C)CN(Cc1cc(=O)oc2cc(-c3ccccc3)c(O)cc12)CC(C)C the results were NTR1 ag 13.7, MC4R antagonist 11.7, MC4R barr agon 10.7* and AI-2 QS modul 21.0.
Screening CCOc1cc(/C=C2/C(=O)ON=C2C)ccc1OCc1ccccc1F returned NTR1 ag 74.7*, MC4R antagonist 17.5, MC4R barr agon -1.6 and AI-2 QS modul 10.4.
`O=S1(=O)N=C(N/N=C/c2ccccn2)c2ccccc21` gave NTR1 ag 0.7, MC4R antagonist -0.8, MC4R barr agon -2.0 and AI-2 QS modul -85.7*.
Screening O=C(OCC12CC3CC(CC(C3)C1)C2)c1ccc(NCc2cc(O)ccc2O)cc1 returned MC4R antagonist 0.6 and MC4R barr agon 10.7*.
`COc1cc(/C=N/NC(=O)c2cncc(Br)c2)cc([N+](=O)[O-])c1O` gave NTR1 ag -1.1, MC4R antagonist -1.4, MC4R barr agon -3.1 and AI-2 QS modul -202.3*.
`CC(C)(C)c1ccc(C(O)c2ncc(-c3ccccc3F)[nH]2)cc1` (stereo not given) gave MC4R antagonist -0.1 and MC4R barr agon 8.2*.
CC(=O)Nc1cccc(OCc2cnc(Cl)s2)c1 was read as NTR1 ag -0.3, MC4R antagonist 2.4, MC4R barr agon -2.0 and AI-2 QS modul 6.8.
`Cc1ccc(S(=O)(=O)N2CCOCC2)cc1NC(=O)COc1cccc(Oc2ccccc2)c1` gave NTR1 ag 4.4, MC4R antagonist 3.5, MC4R barr agon -4.2 and AI-2 QS modul 12.6.
For COc1cccc(/C=N/NC(=O)c2cc(-c3ccccn3)nc3ccccc23)c1O the results were NTR1 ag 2.0, MC4R antagonist 2.2 and MC4R barr agon -0.9.
Screening COc1ccc(/C=C/C(=O)c2ccoc2)cc1 returned NTR1 ag 1.6, MC4R antagonist 2.2, MC4R barr agon 0.1 and AI-2 QS modul 1.8.
`COCCNC(=O)c1cc2cc3ccc(OC)cc3nc2o1` gave NTR1 ag -0.4, MC4R antagonist 11.1, MC4R barr agon -0.3 and AI-2 QS modul 6.9.
O=c1nc(N/N=C/c2ccccn2)cn[nH]1 was read as NTR1 ag -0.4, MC4R antagonist 14.4, MC4R barr agon 0.5 and AI-2 QS modul -88.2*.
